SKKanGAS inh = SKKanGAS growth inhibition; AID 1662; S. pyogenes SKKanGAS, kanamycin growth, BacTiter-Glo, 6 h; inhibition, % at 7.5 µM; actives 1.3% (n = 300,000);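 active = mean replicate score, as percent of positive control median, at least 50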;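 note: strain carries kanamycin resistance gene driven by streptokinase promoter and grows in 40 µg/ml kanamycin; loss of luminescence reflects streptokinase promoter inhibition or plain growth inhibition; 0% = median of DMSO wells and 100% = positive control at its reference dose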
WT yeast gro inh = growth inhibition of WT yeast, mitochondrial fusion screen; AID 1362; actives 2.1% (n = 190,000); mitochondrial fusion phenotypic screen, WT strain; inhibition, % at 10 µM; in the data active = inhibition above about 58%; tested in S. cerevisiae
Autophagy HCS = modulators of autophagy; MEF GFP-LC3 puncta imaging; test concentration mostly 10 µM; calls only at 10 µM (by protocol); actives 0.98% (n = 190,000); AID 463193;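 active = percentage of spot-positive cells more than 3 SD above its plate mean, without a fluorescence outlier flag or 80% toxicity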;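 note: spot-positive cell cutoff set from DMSO-treated cells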
Cl transport mod = modulators of human KCC2 chloride dependent transport; B-score of Tl+ flux slope (higher = more flux/activation; lower = inhibition) at 10 µM; Q9H2X9; actives 2.2% (n = 190,000); KCC2 cells, thallium flux FluoZin-2 fluorescence;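 active = thallium flux slope and its plate-corrected score both differing from the plate sample mean at a set confidence after two filtering rounds, in either direction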;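 note: slope of fluorescence scaled to starting intensity during 10 to 20 s after thallium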
Target sequence (Q9H2X9 whole entry, looked up): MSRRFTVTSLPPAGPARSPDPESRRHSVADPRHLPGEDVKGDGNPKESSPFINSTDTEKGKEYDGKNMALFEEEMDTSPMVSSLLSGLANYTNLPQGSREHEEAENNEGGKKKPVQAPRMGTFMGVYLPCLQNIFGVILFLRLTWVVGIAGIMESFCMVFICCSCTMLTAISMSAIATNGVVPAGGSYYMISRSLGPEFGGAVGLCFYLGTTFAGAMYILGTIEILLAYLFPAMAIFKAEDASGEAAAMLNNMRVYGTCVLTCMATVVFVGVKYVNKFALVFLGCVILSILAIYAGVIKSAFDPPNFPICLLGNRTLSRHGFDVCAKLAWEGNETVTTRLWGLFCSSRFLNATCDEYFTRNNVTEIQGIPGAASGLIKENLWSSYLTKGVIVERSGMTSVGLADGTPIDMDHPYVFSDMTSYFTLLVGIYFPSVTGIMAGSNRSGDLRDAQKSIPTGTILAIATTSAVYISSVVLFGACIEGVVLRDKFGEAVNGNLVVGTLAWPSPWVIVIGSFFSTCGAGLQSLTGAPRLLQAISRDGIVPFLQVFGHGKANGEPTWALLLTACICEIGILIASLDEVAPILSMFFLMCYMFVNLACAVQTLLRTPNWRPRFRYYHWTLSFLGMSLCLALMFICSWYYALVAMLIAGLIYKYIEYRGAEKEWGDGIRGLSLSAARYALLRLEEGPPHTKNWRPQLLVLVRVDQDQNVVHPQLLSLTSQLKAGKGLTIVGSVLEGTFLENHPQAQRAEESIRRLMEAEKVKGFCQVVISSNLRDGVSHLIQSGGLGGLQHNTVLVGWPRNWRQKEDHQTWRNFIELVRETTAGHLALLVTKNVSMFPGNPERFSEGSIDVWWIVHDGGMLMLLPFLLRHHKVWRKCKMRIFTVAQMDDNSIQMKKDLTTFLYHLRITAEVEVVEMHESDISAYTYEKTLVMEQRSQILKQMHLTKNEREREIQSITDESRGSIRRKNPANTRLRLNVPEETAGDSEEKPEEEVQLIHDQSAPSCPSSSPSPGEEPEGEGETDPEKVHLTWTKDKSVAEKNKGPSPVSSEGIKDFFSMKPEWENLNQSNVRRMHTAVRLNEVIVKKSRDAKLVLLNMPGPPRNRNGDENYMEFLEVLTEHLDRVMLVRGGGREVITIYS
Insulin prom up = MIN6 insulin promoter up-regulation. MIN6 insulin promoter-GFP reporter, high-content imaging; active compounds read high. z-score at 5 µM. actives 0.3% (n = 190,000). AID 1625;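 active = z-score above 3 at 5 µM with at least 500 cells counted in the well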
Rad51 HR inh = blocks human Rad51 in homologous recombination | AID 1385 | inhibition, % at 10 µM | hRad51 DNA strand exchange, fluorescence dequenching | actives 0.085% (n = 200,000);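 active = inhibition above 40% at the single screening dose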;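 note: 0% = DMSO control wells and 100% = blanks with heterologous ssDNA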
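material = hRad51 filaments on single-stranded DNA | reagent = Donor/quencher-labelled 47-bp dsDNA substrate | compound = 10 µM final, single point | schedule = strand-exchange reaction 15 min at room temperature | measured by = fluorescein emission 520 nm, excitation 485 nm | read-out basis = % inhibition versus plate control and blank means | benchmarks = plate controls and plate blanks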
Starred values were filed as active, the others as inactive; i = inactive; x = not tested or not shown; + = active, no number. Most compounds without a hit are left out; they make up all but 4.2% or so of the library.

SMILES	SKKanGAS inh	WT yeast gro inh	Autophagy HCS	Cl transport mod	Insulin prom up	Rad51 HR inh
Clc1ccc(-c2nnc(-c3ccco3)nc2N2CCCCC2)cc1	-7.6	66.4*	i	0.37	0.24	4.2
CC1CCc2sc(C(=O)N/N=C/c3ccc(O)cc3)cc2C1 (stereo not drawn)	1.3	x	x	x	-0.11	8.3
Cc1sc2nc(CN3CCCC3)nc(N3CCN(C(=O)c4ccco4)CC3)c2c1C	8.3	7.9	+	-0.576	-0.5	-4.4
Cn1ccsc1=NC(=O)c1ccc(S(C)(=O)=O)c([N+](=O)[O-])c1	6.7	x	x	x	x	x
CC(NC(=O)COc1ccccc1-c1ccccc1)c1ccccc1 (stereo not drawn)	18.8	70.8*	i	-0.454	-0.51	6.6
CC1(C(=O)NC(=S)N(CCC#N)c2ccccc2)CC1(Cl)Cl (stereo not drawn)	2.3	-17.9	i	0.12	x	-7.1
C[C@@H]1CC=C[C@H]2[C@H]1C(=O)N(Cc1ccccc1)[C@H]2c1ccc2ccccc2c1Br	57.2*	x	x	-0.28	-0.92	0.5
COc1ccc(Cn2c(=S)[nH]c3ccsc3c2=O)cc1	-1.2	-1.2	i	26.4*	-0.09	-1.4
CC(NC(=S)N1CCN(c2ccccc2)CC1)c1ccccc1 (stereo not drawn)	-1.0	x	x	-0.118	-0.07	7.6
CCOc1ccc(S(=O)(=O)N2CCN(C(=O)c3sccc3C)CC2)cc1	-4.5	-1.8	i	-0.00803	0.61	4.5
CC1CCc2c(sc3ncnc(SCC(=O)c4ccccc4)c23)C1 (stereo not drawn)	-12.8	2.7	i	2.04	-0.09	4.9
c1cnc2ccc(C(c3nnnn3C3CCCCC3)N3CCN(C4CCCCC4)CC3)cc2c1 (stereo not drawn)	1.0	x	+	-0.669	x	-4.0
COc1cc(NC(=O)c2ccccc2F)ccc1NC(=O)c1cc2ccccc2o1	1.7	x	x	x	x	x
CCOC(=O)c1nnn(-c2nonc2N)c1-c1ccc(OCC)cc1	-1.5	-6.0	i	x	3.82*	18.3
CC(/C=C/c1ccco1)=N\NC(=O)c1cc(C)[nH]n1	1.5	10.9	i	x	-0.34	5.9
COCCN=c1scc(-c2ccccc2)n1/N=C/c1c[nH]c2ccccc12	8.5	78.8*	i	-2.48	0.14	4.7
CCc1noc(C)c1C(=O)N1CCN(S(=O)(=O)c2c(C)c(C)cc(C)c2C)CC1	16.3	x	x	x	x	x
O=C(CSc1n[nH]c(=O)[nH]c1=O)NC1CC1	-9.4	5.2	i	-1.42	0.17	-5.6
Cc1c(N2C(=O)c3cccc4cccc(c34)C2=O)cnn1C	1.8	x	x	-0.673	0.05	-2.0
O=C(NC(=S)Nc1cc(S(=O)(=O)N2CCOCC2)ccc1O)c1ccco1	0.0	-9.3	i	0.0516	x	6.2
COc1cccc(NC(=O)c2ccc3nc(C)sc3c2)c1	-6.2	x	x	x	x	x
CC1CCCN(c2ccc(C(=O)NCc3cccs3)cn2)C1 (stereo not drawn)	5.5	1.9	i	-0.212	x	x
CCCCn1c(SCC(=O)O)nc2ccccc21	1.2	14.9	i	x	3.5*	9.9
O=C(O)c1cc([N+](=O)[O-])ccc1N1CCCCC1	-6.2	-3.7	i	-0.621	-0.36	3.3
Cc1nc(N/N=C\c2ccc3c(c2)OCO3)sc1C	53.0*	x	x	x	x	x
CCCOc1cccc(C(=O)NC(=S)Nc2cccc(C(F)(F)F)c2)c1	-6.4	16.6	i	10.5*	-0.24	-5.3
S=c1[nH]nc(-c2ccco2)n1/N=C/c1c(Cl)cccc1Cl	13.0	x	x	1.88	-0.25	15.1
O=C(NC(=S)N1CCN(Cc2ccc3c(c2)OCO3)CC1)c1ccc(Cl)cc1	15.8	61.7*	i	75.2*	0.06	3.1
CCOC(=O)c1c(NC(=O)CSc2nnc(N)s2)sc(C)c1-c1ccc(C)cc1	11.8	78.0*	i	0.309	-0.58	5.2
O=C(NC(=S)Nc1ccccc1Cl)c1csnn1	8.4	10.3	i	17.3*	-0.41	8.1

Screening results: PubChem, several laboratories
